What was measured:
SR [1] = test: cells; conditions: Homo sapiens
[2] = Cytotoxicity against human PCS-800-011 cells assessed as inhibition of cell growth by MTT assay; assay type: toxicity, cell-based
A549 = test: Antiproliferative activity against human A549 cells assessed as inhibition of cell growth by MTT assay; assay type: functional, cell-based
PC-3 = test: Antiproliferative activity against human PC-3 cells assessed as inhibition of cell growth by MTT assay; assay type: functional, cell-based
MCF7 = test: Antiproliferative activity against human MCF7 cells assessed as inhibition of cell growth by MTT assay; assay type: functional, cell-based
[3] = molecular target: Serine/threonine-protein kinase mTOR (Homo sapiens, UniProt P42345); test: Inhibition of mTOR (unknown origin) incubated for 1 hr by ELISA analysis
Procedure, shortened: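 Glutathione-coated plate loaded with mTOR substrate (1 h, room temperature). mTOR with compound in 2X kinase assay buffer, 30 min at 30 °C, then stop solution. Phospho-p70S6K-T389 detected by primary antibody, then HRP conjugate (1 h each), TMB, A450 with 540 or 595 nm reference.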

[4] = Inhibition of PI3K (unknown origin); design: species or system Homo sapiens
Procedure, shortened: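 ELISA kit PI3 kinase assay with LY294002 as reference. Inhibitor preincubated 10 min before PIP2 substrate in kinase reaction buffer (25 µl final), 1 h reaction. Product detected by competition with biotinylated PIP3 for GRP1, with SA-HRP and TMB colour.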

SR [5] = test: Antiproliferative activity against human SR cells assessed as inhibition of cell growth; assay type: functional, cell-based
Procedure, shortened: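 SR leukemia cells from ATCC were cultured in DMEM with 10% FBS, 10 ug/ml insulin and 1% penicillin-streptomycin. Reconstituted MTT was added at 10% of culture volume for 2–4 h. Formazan was dissolved in solubilization solution and read at 570 nm. Viability was calculated as treated A570 over untreated A570 ×100, with dose-response curves.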

SMILES: COc1cccc2c1C(=O)c1c(O)c3c(c(O)c1C2=O)C[C@@](O)(C(=O)CO)C[C@@H]3O[C@H]1C[C@H](N)[C@H](O)[C@H](C)O1 [DOXORUBICIN]
- IC50 (SR [1]): 0.59 µM

SMILES: CN[C@@H]1C[C@H]2O[C@@](C)([C@@H]1OC)n1c3ccccc3c3c4c(c5c6ccccc6n2c5c31)C(=O)NC4 [STAUROSPORINE]
- IC50 [2]: 18.3 µM

SMILES: O=S1(=O)CCc2nc(N3N=C(c4ccc(F)cc4)C[C@@H]3c3ccc(Cl)c(Cl)c3)nc(N3CCOCC3)c2C1
- IC50 (A549): 23.8 µM
- IC50 (PC-3): 19.1 µM
- IC50 (MCF7): 30.7 µM

SMILES: CO[C@H]1C[C@@H]2CC[C@@H](C)[C@@](O)(O2)C(=O)C(=O)N2CCCC[C@H]2C(=O)O[C@H]([C@H](C)C[C@@H]2CC[C@@H](OCCO)[C@H](OC)C2)CC(=O)[C@H](C)/C=C(\C)[C@@H](O)[C@@H](OC)C(=O)[C@H](C)C[C@H](C)/C=C/C=C/C=C/1C [EVEROLIMUS]
- IC50 [3]: 0.53 µM

SMILES: COc1ccc(-c2nc(N/N=C/c3cccc(O)c3)nc(N3CCOCC3)c2C#N)cc1
- IC50 [4]: 6.09 µM
- IC50 (SR [5]): 13.6 µM

SMILES: COc1ccc(-c2nc(N/N=C/c3cccc(Br)c3)nc(N3CCOCC3)c2C#N)cc1
- IC50 [4]: 6.09 µM
- IC50 (SR [5]): 0.76 µM

SMILES: COc1ccc(-c2nc(N/N=C/c3ccc(O)c(OC)c3)nc(N3CCOCC3)c2C#N)cc1
- IC50 [4]: 6.09 µM
- IC50 (SR [5]): 4.37 µM

SMILES: O=c1[nH]cc(F)c(=O)[nH]1 [FLUOROURACIL]
- IC50 (SR [1]): 7.38 µM
